Published values of several laboratories.
Protocols differ between the studies behind these lines.
Target: Inhibitor of nuclear factor kappa-B kinase subunit alpha (CHUK, Homo sapiens, UniProt O15111)
One construct used (O15111 1-745): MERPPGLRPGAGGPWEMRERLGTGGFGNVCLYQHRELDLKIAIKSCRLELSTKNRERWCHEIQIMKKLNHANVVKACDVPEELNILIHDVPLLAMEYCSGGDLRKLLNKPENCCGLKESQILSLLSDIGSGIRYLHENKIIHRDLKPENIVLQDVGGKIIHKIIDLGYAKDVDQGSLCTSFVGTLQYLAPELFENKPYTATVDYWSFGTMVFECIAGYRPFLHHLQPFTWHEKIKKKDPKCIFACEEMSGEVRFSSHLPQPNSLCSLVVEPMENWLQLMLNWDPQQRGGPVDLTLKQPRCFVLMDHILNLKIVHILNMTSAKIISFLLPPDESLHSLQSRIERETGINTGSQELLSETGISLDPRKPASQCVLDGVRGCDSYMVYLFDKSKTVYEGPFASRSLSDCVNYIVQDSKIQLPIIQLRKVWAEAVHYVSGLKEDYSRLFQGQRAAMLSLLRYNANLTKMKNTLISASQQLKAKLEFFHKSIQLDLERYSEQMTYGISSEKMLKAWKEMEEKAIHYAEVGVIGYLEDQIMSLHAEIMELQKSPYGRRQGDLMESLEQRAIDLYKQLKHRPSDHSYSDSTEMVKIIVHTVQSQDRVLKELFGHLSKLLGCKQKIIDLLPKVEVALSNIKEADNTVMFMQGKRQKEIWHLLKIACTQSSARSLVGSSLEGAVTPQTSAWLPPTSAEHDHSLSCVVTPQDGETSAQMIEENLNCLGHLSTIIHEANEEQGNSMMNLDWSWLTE

| SMILES | read-out | method | concentration | remaining binding [%] |
| --- | --- | --- | --- | --- |
| CN(C)c1nccc(-c2cnn3ncccc23)n1 | binding | – | 1 µM | 81 |
| COc1ncc2cc3ccccc3nc2c1C#N | cell-free assay | competition with immobilised ligand | 5 µM | 98 |
| C[C@H]1CCN(c2nccc(-c3cnn4ncccc34)n2)C1 | binding | – | 1 µM | 62 |
| CC1=C(C#N)C(c2ccc3c(c2)c(NC(=O)c2ccccc2C)nn3C)C(C#N)=C(C)N1 | cell-free assay | competition with immobilised ligand | 1 µM | 77 |
| N#Cc1ccccc1CSc1nnc2c(n1)[nH]c1ccccc12 | binding | competition with immobilised ligand | 10 µM | 100 |
| O=C(c1ccc(Nc2nccc(-c3cc4ccccc4s3)n2)cc1)N1CCC(N2CCCC2)CC1 | binding | competition with immobilised ligand | 1 µM | 0.2 |
| O=C(NC[C@@H]1[C@H]2CN(C(=O)OCc3cc(C(F)(F)F)cc(C(F)(F)F)c3)C[C@@H]12)c1ccc2[nH]nnc2c1 | cell-free assay | competition with immobilised ligand | 1 µM | 100 |
| Nc1ncc2c(n1)-c1c([nH]c3ccc(C#CC4CC4)cc13)CCCC2 | binding | competition with immobilised ligand | 1 µM | 98 |
| O=C(c1ccc(Nc2ncc(Cl)c(-c3cc4ccccc4s3)n2)cc1)N1CCC(N2CCCC2)CC1 | binding | competition with immobilised ligand | 1 µM | 0.8 |
| c1cnn2ncc(-c3ccnc(N4CCC45COC5)n3)c2c1 | binding | – | 1 µM | 35 |
| O=C(Nc1c[nH]nc1C(=O)NC1CCNCC1)c1cc(F)cc(F)c1 | binding | competition with immobilised ligand | 1 µM | 100 |
| C[C@@H](c1cccc(C#N)c1)n1cc(Cl)cc(C(N)=O)c1=N | cell-free assay | competition with immobilised ligand | 1 µM | 100 |
| CN(C)c1nccc(-c2cnc3ncccn23)n1 | binding | – | 1 µM | 71 |
| CS(=O)(=O)c1cc(C2(NC(=O)c3cncc4c3cnn4-c3ccc(F)cc3)CC2)ccn1 | cell-free assay | competition with immobilised ligand | 1 µM | 100 |
| CN(c1nccc(-c2cnn3ncccc23)n1)C1CC1 | binding | – | 1 µM | 100 |
| Cn1cc(Cl)c2c(Oc3c(F)cc(Nc4cc(Cl)nc(N)n4)cc3F)ccnc21 | cell-free assay | competition with immobilised ligand | 0.1 µM | 85 |
| O=C(NCCCN1CCOCC1)c1ccc(Nc2nccc(-c3cc4ccccc4s3)n2)cc1 | binding | competition with immobilised ligand | 1 µM | 12 |
| Cc1cnn2ncc(-c3ccnc(N(C)C)n3)c2c1 | binding | – | 1 µM | 69 |
| CCC(=O)N[C@H]1CC[C@@H](C(=O)N(C)c2ccc(-c3nc4ccccc4o3)cc2)C1 | cell-free assay | competition with immobilised ligand | 1 µM | 100 |
| C[C@@H]1CN(c2ccc3ncc(-c4ccc5[nH]nc(C6CC6)c5c4)n3n2)C[C@H](C)O1 | binding | competition with immobilised ligand | 0.5 µM | 85 |
| O=C(NS(=O)(=O)c1ccc(NCC2CCOCC2)c([N+](=O)[O-])c1)c1ccc(N2CCN(Cc3ccc(C(F)(F)F)cc3-c3ccc(Cl)cc3)CC2)cc1Oc1cnc2[nH]ccc2c1 | cell-free assay | competition with immobilised ligand | 1 µM | 81 |
| CNC(=O)[C@@H]1CC[C@@H](n2c(-c3ccc4cnccc4c3)nc3ccc(C(=O)NCc4cccc(C(N)=O)c4)cc32)C1 | binding | competition with immobilised ligand | 1 µM | 100 |
| CCCOc1ccc([C@@H]2[C@@H](C(=O)O)[C@H](c3ccc4c(c3)OCO4)CN2CC(=O)Nc2c(CC)cccc2CC)cc1 | cell-free assay | competition with immobilised ligand | 1 µM | 86 |
| CCN1CCN(Cc2ccc(C(=O)Nc3ccc(C)c(Oc4ccc5c(c4)CC(=O)N5)c3)cc2C(F)(F)F)CC1 | binding | competition with immobilised ligand | 1 µM | 74 |
| N[C@@H]1CCN(c2nccc(-c3cnn4ncccc34)n2)C1 | binding | – | 1 µM | 100 |
